Hits are enriched below; roughly 5.6% of the tested compounds scored in any of these assays.
CHOP UPR activ: activators of apoptotic arm of unfolded protein response (CHOP) | hit rate 0.34% among 330,000 | CHO-CHOP luciferase reporter, UPR activation, luminescence; percent of tunicamycin response over DMSO baseline | AID 449763 | activation, % at 10 µM;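 active = at 10 µM dose, activation of 40% or more, normalized to positive control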;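 also: 100% = tunicamycin at 10 µg/mL and 0% = DMSO alone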
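Test system: CHO CHOP reporter cells. Input: 500 CHO-CHOP cells per well. Medium: F12 with 10% FBS. Technique: luciferase luminescence. Measure: percent activation relative to tunicamycin control. Dosing: 10 µM compound, 0.5% DMSO. Timing: 16-18 h cell attachment, then 6 h compound exposure, 37 °C.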
aDG glyco act: increases alpha dystroglycan glycosylation; activation, % at 10 µM; Pro5-aDG cells, alpha-DG glycosylation AlphaScreen (IIH6); 0% Pro5, 100% B10-LARGE cell signal; hit rate 0.22% among 360,000;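 active = activation of at least 8% versus controls, or a plate z-score of at least 8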;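 also: Pro5 are CHO cells carrying HIG-tagged alpha-DG that lacks glycosylation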
MPTP inh: blocks calcium-induced mitochondrial swelling. inhibition, % at 10 µM. hit rate 1.4% among 360,000. isolated mouse mitochondria, Ca2+ swelling absorbance, 30 min;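 active = inhibition of 50% or more, scaled per plate between neutral and stimulator controls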;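 also: 0% = DMSO wells given calcium and 100% = 1 mM EGTA wells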
XBP1 UPR activ: activators of adaptive arm of unfolded protein response (XBP1); CHO-XBP1 luciferase reporter, IRE1-XBP1 UPR activation, luminescence; percent of tunicamycin response, DMSO as zero; hit rate 0.33% among 330,000; activation, % at 20 µM;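 active = versus positive control, 20 µM dose yields 30% or more activation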;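 also: 100% = tunicamycin at 10 µg/mL and 0% = DMSO only wells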
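Assay system: IRE1-XBP1 luciferase reporter CHO line. Input: 1000 cells/well. Buffer or medium: F12 with 10% serum. Doses: 20 µM, 1% DMSO. Times: overnight seeding at 37 °C, 6 h compound treatment at 37 °C. Technique: Steady-Glo luciferase glow luminescence, 10 min after reagent addition.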
CHOP inh: inhibitors of CHOP induction in ER stress response | CHO-K1 CHOP-promoter luciferase, tunicamycin-induced, 15-18 h | inhibition, % at 10 µM | hit rate 3.8% among 220,000 | AID 2732;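 active = compounds that reduced the stress-induced luciferase reporter signal by more than about 70% of percent inhibition, limit read from the data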;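 also: 0% = tunicamycin plus vehicle and 100% = wells without tunicamycin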
GRIN3A LBD mod: modulators (binders) of human NR3A ligand-binding domain; Tm shift relative to glycine control, % at 25 µM; hit rate 2.5% among 340,000; NR3A LBD differential scanning fluorimetry, Tm shift; 0% = protein alone, 100% = glycine-bound protein;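 active = melting temperature shift of at least 10% of the positive control shift, at one fixed dose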
CHOP inh conf: confirmation of CHOP induction inhibitors; shares compounds with CHOP inh; CHO-CHOP promoter luciferase reporter, tunicamycin-induced, luminescence; inhibition, % at 10 µM; hit rate 45% among 2,100; AID 504437;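 active = mean of three repeat readings of reporter signal inhibition above a set limit, cut at about 70% in these data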;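 also: 0% = tunicamycin plus vehicle and 100% = wells lacking tunicamycin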
UPR CHOP confirm: confirmation of apoptotic unfolded protein response (CHOP) activators; shares compounds with CHOP UPR activ; CHO-CHOP cells, CHOP-luciferase reporter luminescence; percent of tunicamycin response, DMSO as zero; activation, % at 10 µM; hit rate 64% among 1,000; AID 463112; in the data active = activation above about 33%;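 also: 0% = DMSO wells and 100% = tunicamycin 10 µg/mL wells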
UPR XBP1 confirm: confirmation of adaptive unfolded protein response (XBP1) activators; shares compounds with XBP1 UPR activ; CHO-XBP1 IRE1-XBP1 luciferase reporter, luminescence; activation, % at 20 µM; hit rate 63% among 1,000; AID 485299;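 active = reporter signal at least 30% of the positive control's activation in two or more of four replicate wells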;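 also: plate controls were DMSO negative control for no effect and tunicamycin 10 µg/mL positive control for full effect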
Numbers without * were called inactive; . = no result given.

SMILES | CHOP UPR activ | aDG glyco act | MPTP inh | XBP1 UPR activ | CHOP inh | GRIN3A LBD mod | CHOP inh conf | UPR XBP1 confirm | others
Cc1nc(SCc2nc3c(O)cccc3[nH]2)c2oc3ccccc3c2n1 | -0.4 | 0.4 | 1.7 | 12.2 | . | -5.7 | . | .
COc1ccc(-c2cc(C(F)(F)F)nc(SCC(=O)Nc3ccc4c(c3)OCO4)n2)cc1 | 0.4 | 0.2 | 1.5 | 55.2* | 98.8* | -4.3 | 66.4 | -0.1
Cc1ccc(-c2nn(CC(=O)NCc3cc(-c4nn(C)c(=O)c5ccccc45)ccc3C)c(=O)c3ccccc23)cc1 | 11.6 | -0.4 | -0.7 | 81.1* | 105.7* | 0.7 | 93.3* | 61.0*
COc1ccccc1-c1cc(C(F)(F)F)nc(S(C)(=O)=O)n1 | 135.5* | 0.1 | 1.2 | -4.5 | 112.4* | -0.3 | -335.7 | . | UPR CHOP confirm=266.5*
Cc1cc(NC(=O)CSc2ccc(-c3nc4cc(C)c(C)cc4[nH]3)cn2)no1 | 3.6 | -0.2 | -0.1 | 58.1* | 104.0* | 6.0 | 15.3 | 30.9*
O=C1C(C2=NC(c3ccccn3)C3C(=O)N(c4ccc(OC(F)(F)F)cc4)C(=O)C23)=C(O)c2ccccc21 (stereo not given) | 41.7* | -0.3 | 6.8 | 16.9 | 104.8* | 3.2 | 117.4* | . | UPR CHOP confirm=8.9
CCOc1ccc(-c2nnc(SCC(=O)Nc3ccc4c(c3)c3ccccc3n4CC)n2N)cc1 | 115.7* | -0.4 | -0.2 | 215.5* | 97.8* | -1.7 | 38.6 | 191.4* | UPR CHOP confirm=46.5*
O=C(Nc1ccccc1F)C1COc2ccccc2O1 (stereo not given) | 3.3 | 0.0 | 0.4 | 1.7 | . | 0.1 | . | .
COc1ccc(NC(=O)c2cc3c(=O)n(C)c4ccccc4c3n2C)cc1Cl | 2.3 | -0.2 | 2.0 | 32.4* | 101.3* | 0.7 | -67.4 | 71.8*
CC1=NN(c2ccccc2)C(=O)C1=Cc1ccccc1 | . | 0.0 | 11.4 | . | . | . | . | .
COc1ccccc1-c1cc(C(F)(F)F)nc(S(=O)(=O)CCCC(=O)NCc2ccc(F)cc2)n1 | 124.4* | -0.6 | -0.7 | -1.5 | 100.5* | -3.0 | -94.8 | . | UPR CHOP confirm=271.4*
COc1cc2ccccc2cc1C(=O)Nc1ccc(C)cn1 | 5.9 | 0.4 | -1.7 | -6.6 | . | -0.6 | . | .
COc1ccccc1Nc1nnc(SCC(=O)NC(=O)Nc2ccc3c(c2)OCCO3)s1 | -0.7 | -0.2 | 4.5 | 52.1* | 103.7* | -5.7 | 17.7 | 48.8*
CC1(C)CC(=O)C(=Cc2cn(-c3ccccc3)nc2-c2ccc(Cl)cc2)C(=O)C1 | 288.2* | 0.1 | -8.5 | 26.7 | 104.7* | -0.6 | 68.3 | . | UPR CHOP confirm=220.6*
Cn1c(SCc2ccccc2C#N)nc2ccccc2c1=O | 1.8 | 0.4 | 9.6 | 4.2 | . | 3.3 | . | .
Cc1cccc(OCc2n(CC(=O)OC3CC(C)CCC3C(C)C)c3ccccc3[n+]2C)c1 (stereo not given) | 11.7 | 0.4 | 8.6 | 32.5* | 108.8* | -8.1 | 77.7* | 29.0
Cc1ccc(N=Cc2c(O)n(-c3ccc4c(c3)OCO4)c(=O)c3ccccc23)cc1 | 8.0 | -0.6 | 0.7 | 34.5* | 101.8* | -0.1 | -145.1 | 26.8*
CCn1c(O)c(C=Nc2ccccc2)sc1=S | 3.6 | . | . | -1.5 | -9.5 | -8.0 | . | .
COc1ccc2cc(S(=O)(=O)NCc3cccnc3)ccc2c1 | 0.2 | 0.6 | -0.3 | -2.7 | . | -0.3 | . | .
O=C(NCc1cccnc1)/C(=C/c1ccc(-c2cccc(C(F)(F)F)c2)o1)NC(=O)c1ccccc1 | 4.9 | 0.1 | 6.6 | 3.1 | 38.2 | -1.3 | . | .
Cc1cnc(NC(=O)c2ccc3c(c2)OCCO3)s1 | -9.2 | -0.1 | -0.1 | -8.6 | . | -0.2 | . | .
COc1ccc(CNC(=O)c2cc(=O)c3cc(C)cc(C)c3o2)cc1 | 0.7 | -0.2 | 0.2 | -1.3 | . | -0.3 | . | .
O=C(COc1ccc(/C=N/NC(=O)c2cc3ccccc3o2)cc1Cl)Nc1ccccc1 | 50.7* | -0.3 | -0.3 | 6.9 | 108.0* | -0.8 | 45.5 | . | UPR CHOP confirm=-3.2
O=C(c1ccc(N2CCCCC2)c([N+](=O)[O-])c1)N(c1ccccn1)c1ccccn1 | -1.0 | -0.1 | -1.0 | 0.0 | 16.2 | -0.3 | . | .
Cc1ccc(C(=O)c2c(C)oc3c2C(=O)C(=O)c2ccccc2-3)cc1 | 64.5* | -0.8 | -0.5 | -7.0 | 115.2* | -0.1 | 50.3 | . | UPR CHOP confirm=0.3
SMILES | CHOP UPR activ | aDG glyco act | MPTP inh | XBP1 UPR activ | CHOP inh | GRIN3A LBD mod | CHOP inh conf | UPR XBP1 confirm | others
Cc1ccc(C(=O)N2N=C(c3ccccc3O)CC2c2ccccc2)cc1 (stereo not given) | 0.1 | 0.0 | -0.6 | 1.1 | . | 0.6 | . | .
Cc1cccc(Cn2cc(/C=C/[N+](=O)[O-])c3ccccc32)c1 | 50.1* | 0.6 | 7.2 | 52.6* | 101.9* | -5.6 | -28.2 | . | UPR CHOP confirm=217.6*
CCCCNC(=O)c1ccc(Cn2c(=S)[nH]c3c([nH]c4ccc(OC)cc43)c2=O)cc1 | 2.3 | -0.3 | 5.9 | 40.6* | 104.7* | 5.5 | 16.0 | 63.9*
CCCCNC(=O)C1(C)CCCCN1C(=O)c1ccc(C#N)cc1 (stereo not given) | . | -0.2 | 0.8 | . | . | . | . | .
CCOC(=O)C1(C)CCN1C(=O)CSc1ccccc1 (stereo not given) | . | 0.0 | 0.5 | . | . | . | . | .
COc1cc(NC(=O)c2ccccc2)c(OC)cc1NC(=O)Cc1ccc(C)cc1 | 0.4 | 0.0 | -0.3 | 0.9 | . | -1.4 | . | .
Cc1ccc(NC(=O)c2cccc3cccnc23)cc1 | 5.7 | 0.0 | -0.9 | 0.3 | . | -4.5 | . | .
O=C(CSc1nc2ccccc2o1)N/N=C/c1ccc(O)c(O)c1 | 18.3 | 0.1 | 7.4 | 21.7 | -10.3 | 9.8 | . | .
O=[N+]([O-])c1ccc(Cl)cc1N/N=C/c1ccncc1 | 2.5 | -0.1 | -1.1 | -2.3 | . | -0.5 | . | .
COc1ccccc1-c1cn[nH]c1-c1ccc(OCc2ccc([N+](=O)[O-])cc2)cc1O | -0.9 | 0.2 | 16.0 | 41.8* | 99.1* | 4.2 | -11.0 | 19.3
Cc1ccc(Sc2nc(-c3ccccc3)nnc2C(F)(F)F)cc1 | 40.3* | 0.0 | -1.2 | -10.1 | 107.3* | 4.1 | -50.3 | . | UPR CHOP confirm=119.6*
COc1ccc(C2Nc3ccccc3NC3=C2C(=O)CC(C)(C)C3)cc1O (stereo not given) | . | 0.0 | -1.2 | -4.5 | . | -0.2 | . | . | UPR CHOP confirm=-0.8
